Experimental data from different studies.
Lines come from different studies, so protocols differ.
Effect on: cell growth or viability

With O=C(Nc1cccc(F)c1)Nc1cccc(C(=O)Nc2ccc3[nH]ncc3c2)c1 the IC50 was 41.5 µM (KM12; ATP luminescence; 72 h).
The IC50 of COc1cc2c(Oc3ccc(NC(=O)C4(C(=O)Nc5ccc(F)cc5)CC4)cc3F)ccnc2cc1OCCCN1CCOCC1 is reported as 0.59 µM (Rh41; 72 h).
For COc1ccc2c(c1)/C(=N/NC(=O)c1cc3ccccc3[nH]1)C(=O)N2C, the IC50 was 1.48 µM (ZR75).
With O=C(Nc1ccc(C(F)(F)F)cc1)Nc1cccc(C(=O)Nc2ccc3[nH]nc(-c4ccccc4)c3c2)c1 the IC50 was greater than 50 µM (KM12; ATP luminescence; 72 h).
The IC50 of CCCCC[C@H](O)CC(=O)CCc1ccc(O)c(OC)c1 is reported as 199 µM (COR-L23; SRB).
CN1C(=O)/C(=N\NC(=O)c2cc3ccccc3[nH]2)c2ccccc21 has an IC50 of 1.53 µM (ZR75).
CCCCC(C(=O)COc1c(F)c(F)cc(F)c1F)n1cc([C@](C)(CC(C)C)NCc2ccc3ncccc3c2)nn1 (stereo partly drawn) has an IC50 of greater than 10 µM (BESM; 72 h).
The IC50 of O=C(O)CCCc1ccccc1 is reported as greater than 50 µM (PSN1; MTT; 72 h).
With COc1cc2nccc(Oc3ccc(NC(=O)C4(C(=O)Nc5ccc(F)cc5)CC4)cc3)c2cc1OC the IC50 was 2.4 µM (Rh41; 72 h).
For CC1=CC(C)(C)N(Cc2ccccc2)c2ccc(O)cc21, the IC50 was 5.2 µM (Hep3B; MTT; 72 h).
For C[C@H]1[C@@H](O)O[C@@H]2O[C@@]3(C)CC[C@H]4[C@H](C)CC[C@@H]1[C@@]24OO3, the IC50 was greater than 50 µM (Hep3B; CCK-8; 48 h).
CCCCC(C(=O)COc1c(F)c(F)cc(F)c1F)n1cc([C@@](C)(NCc2ccc3ncccc3c2)C(C)C)nn1 (stereo partly drawn) has an IC50 of greater than 10 µM (BESM; 72 h).
CN1C(=O)/C(=N\NC(=O)c2cc3ccccc3[nH]2)c2cc(Br)ccc21 has an IC50 of 1.01 µM (ZR75).
With CN1CCN(CC(=O)Nc2cccc(C(=O)Nc3ccc4[nH]ncc4c3)c2)CC1 the IC50 was greater than 50 µM (KM12; ATP luminescence; 72 h).
CCCCC/C=C/C(=O)CCc1ccc(O)c(OC)c1 gave an IC50 of 16.2 µM (COR-L23; SRB).
The IC50 of O=C(Nc1ccc2[nH]ncc2c1)c1cccc(NC(=S)Nc2ccc(F)cc2F)c1 is reported as 30.6 µM (KM12; ATP luminescence; 72 h).
With Cc1[nH]c2ccccc2c1CCNCc1ccc(/C=C/C(=O)NO)cc1 the IC50 was 0.0088 µM (A2780C/P; crystal violet; 48 h).
O=C(Nc1ccc(C(F)(F)F)cc1)Nc1cccc(C(=O)Nc2ccc3[nH]ncc3c2)c1 gave an IC50 of 33.5 µM (KM12; ATP luminescence; 72 h).
For CN1C(=O)/C(=N\NC(=O)c2cc3ccccc3[nH]2)c2cc(F)ccc21, the IC50 was 4.31 µM (ZR75).
The IC50 of O=C(Nc1ccc(OC(F)(F)F)cc1)Nc1cccc(C(=O)Nc2ccc3[nH]ncc3c2)c1 is reported as 43.3 µM (KM12; ATP luminescence; 72 h).
The IC50 of CC(C)C[C@H](NC(=O)[C@H](Cc1ccccc1)NC(=O)c1cnccn1)B(O)O is reported as 0.024 µM (CAKI-2; ATP luminescence).
